Source: ChEMBL document CHEMBL1122220, “Synthesis and antiallergic activity of some acidic derivatives of 4H-pyrimido[2,1-b]benzazol-4-ones” (1983)
The source made the active and inactive calls. The rule behind the calls is not given here.

Key:
[1] = tested on: Rattus norvegicus; test: Minimum effective dose (MED) intraperitoneally in passive cutaneous anaphylaxis (PCA) model for 50% inhibition in Sprague-Dawley rat; format: functional; conditions: ip, read-out: MED
Summary of the method: (§1)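 Rat passive cutaneous anaphylaxis in Sprague-Dawley rats. Compounds given ip as a Klucel suspension at 5, 1.25 and/or 0.31 mg/kg (some at 10, 2.5 and 0.63 mg/kg ip), six animals per dose. MED is the lowest dose giving >50% inhibition with p ≤ 0.05 (Student's t test). Where data sufficed, ID50 with 95% confidence range was derived from experiments of six animals each.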

[2] = organism: Rattus norvegicus; test: Minimum effective dose (MED) perorally in passive cutaneous anaphylaxis (PCA) model for 50% inhibition in Sprague-Dawley rat; format: functional; conditions: po, read-out: MED
Summary of the method: (§2)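 Sprague-Dawley rat passive cutaneous anaphylaxis with oral dosing of a Klucel suspension at 10, 5 and/or 2.5 mg/kg, six animals per dose. MED po is the lowest dose producing >50% inhibition at p ≤ 0.05 (Student's t test).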

[3] = tested on: Rattus norvegicus; test: Concentration of compound intraperitoneally in passive cutaneous anaphylaxis (PCA) model for 50% inhibition in Sprague-Dawley rat; format: functional; conditions: ip, read-out: ID50 (the source's name); summary of the method: as §1
[4] = organism: Rattus norvegicus; test: Concentration of compound perorally in passive cutaneous anaphylaxis (PCA) model for 50% inhibition in Sprague-Dawley rat; IN-Ineffective; format: functional, organism-based; summary of the method: as §2

Row | Compound | minimal effective dose [1] [mg/kg] | minimal effective dose [2] [mg/kg] | ED50 [3] [mg/kg] | ID50 [4]
1 | O=C(Nc1nn[nH]n1)c1cnc2sc3ccccc3n2c1=O | 1.25 | > 10 | – | –
2 | Cn1c2ccccc2n2c(=O)c(C(=O)O)cnc12 | 0.63 | > 10 | – | –
3 | Cn1c2ccccc2n2c(=O)c(C(=O)Nc3nn[nH]n3)cnc12 | 0.31 | > 10 | – | –
4 | O=C(Nc1nn[nH]n1)c1cc(=O)n2c(n1)sc1ccccc12 | 1.25 | > 10 | – | –
5 | O=C(O)c1cc(=O)n2c(n1)oc1ccccc12 | 5 | > 10 | – | –
6 | O=C(O)c1cnc2oc3ccccc3n2c1=O | > 5 | > 10 | – | –
7 | O=c1cc(-c2nn[nH]n2)nc2sc3ccccc3n12 | 5 | > 10 | – | –
8 | O=c1cc(-c2nn[nH]n2)nc2oc3ccccc3n12 | 1.25 | > 10 | – | –
9 | O=C(Nc1nn[nH]n1)c1cc(=O)n2c(n1)oc1ccccc12 | 1.25 | > 10 | – | –
10 | O=C([O-])c1cc(=O)c2c(OCC(O)COc3cccc4oc(C(=O)[O-])cc(=O)c34)cccc2o1.[Na+].[Na+] [CROMOLYN SODIUM] | – | – | 2.6 | inactive
11 | Cn1c2ccccc2n2c(=O)cc(C(=O)O)nc12 | > 5 | > 10 | – | –
12 | O=c1c(-c2nnn[nH]2)cnc2sc3ccccc3n12 | 1.25 | > 10 | – | –
13 | O=C(O)c1cc(=O)n2c(n1)sc1ccccc12 | > 5 | > 10 | – | –
14 | Cn1c2ccccc2n2c(=O)cc(-c3nn[nH]n3)nc12 | 5 | – | – | –
15 | O=C(O)c1cnc2sc3ccccc3n2c1=O | > 5 | > 10 | – | –
16 | Cn1c2ccccc2n2c(=O)cc(C(=O)Nc3nn[nH]n3)nc12 | 1.25 | 10 | – | –
17 | Cn1c2ccccc2n2c(=O)c(-c3nnn[nH]3)cnc12 | 0.31 | 2.5 | – | –
18 | O=c1c(-c2nnn[nH]2)cnc2oc3ccccc3n12 | 1.25 | 5 | – | –
19 | O=C(Nc1nn[nH]n1)c1cnc2oc3ccccc3n2c1=O | 1.25 | 10 | – | –
